test system: Mus musculus; assay: Antiinflammatory activity against carrageenan-induced paw edema in C57BL/6 mouse assessed as increase in paw volume at 100 mg/kg, po administered 1 hr before carrageenan challenge measured 4 hrs after carrageenan challenge relative to control; type: functional
In short: (§1)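 Male C57BL/6 mice dosed orally at 100 mg/kg as a suspension in 5% carboxymethylcellulose 1 h before challenge. 0.05 ml of 1% w/v carrageenan in 0.9% sterile saline injected subcutaneously into right hind paw plantar region under light anaesthesia. Paw volume by digital plethysmometry immediately and 4 h later. Percent inhibition ± SEM vs vehicle group; diclofenac sodium 100 mg/kg p.o. as standard.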

| Structure (SMILES) | Activity |
| --- | --- |
| CC(=O)Nc1ccc(Cc2noc(CCC(=O)O)n2)cc1 | 18% |
| CC(=O)Nc1ccc(Cc2noc(CCC(=O)Nc3ccc(F)cc3F)n2)cc1 | 34% |
| COc1ccc(NC(=O)CCc2nc(Cc3ccc(NC(C)=O)cc3)no2)cc1 | 37% |
| CC(=O)Nc1ccc(Cc2noc(CCC(=O)Nc3ccccc3F)n2)cc1 | 24% |
| CC(=O)Nc1ccc(Cc2noc(CCC(=O)Nc3ccccc3)n2)cc1 | 48% |
| COc1cccc(NC(=O)CCc2nc(Cc3ccc(NC(C)=O)cc3)no2)c1 | 47% |
| C#Cc1cccc(NC(=O)CCc2nc(Cc3ccc(NC(C)=O)cc3)no2)c1 | 11% |
| CC(=O)Nc1ccc(Cc2noc(CCC(=O)Nc3cccnc3)n2)cc1 | 9% |
| COc1ccccc1NC(=O)CCc1nc(Cc2ccc(NC(C)=O)cc2)no1 | 9% |
| CC(=O)Nc1ccc(Cc2noc(CCC(=O)NCc3ccccc3)n2)cc1 | 17% |
| COc1ccc(NC(=O)CCc2nc(Cc3ccc(NC(C)=O)cc3)no2)cc1F | 29% |
| CC(=O)Nc1ccc(Cc2noc(CCC(=O)Nc3cccc(C)c3)n2)cc1 | 61% |
| CC(=O)Nc1ccc(Cc2noc(CCC(=O)Nc3ccc(F)cc3)n2)cc1 | 26% |
| CC(=O)Nc1ccc(Cc2noc(CCC(=O)Nc3ccc(C(F)(F)F)cc3)n2)cc1 | 46% |
| COc1ccc(NC(=O)CCc2nc(Cc3ccc(NC(C)=O)cc3)no2)cc1OC | 3% |
| O=C([O-])Cc1ccccc1Nc1c(Cl)cccc1Cl.[Na+] [DICLOFENAC SODIUM] | 36% |

test system: Mus musculus; assay: Antiinflammatory activity against carrageenan-induced paw edema in C57BL/6 mouse assessed as inhibition of paw edema at 100 mg/kg, po administered 1 hr before carrageenan challenge measured 4 hrs after carrageenan challenge relative to control; type: functional; in short: as §1

| Structure (SMILES) | inhibition in vivo at 100 mg/kg |
| --- | --- |
| CC(=O)Nc1ccc(Cc2noc(CCC(=O)O)n2)cc1 | 75.3% |
| CC(=O)Nc1ccc(Cc2noc(CCC(=O)Nc3ccc(F)cc3F)n2)cc1 | 52% |
| COc1ccc(NC(=O)CCc2nc(Cc3ccc(NC(C)=O)cc3)no2)cc1 | 49.3% |
| CC(=O)Nc1ccc(Cc2noc(CCC(=O)Nc3ccccc3F)n2)cc1 | 67.1% |
| CC(=O)Nc1ccc(Cc2noc(CCC(=O)Nc3ccccc3)n2)cc1 | 34.2% |
| COc1cccc(NC(=O)CCc2nc(Cc3ccc(NC(C)=O)cc3)no2)c1 | 35.6% |
| C#Cc1cccc(NC(=O)CCc2nc(Cc3ccc(NC(C)=O)cc3)no2)c1 | 84.9% |
| CC(=O)Nc1ccc(Cc2noc(CCC(=O)Nc3cccnc3)n2)cc1 | 87.7% |
| COc1ccccc1NC(=O)CCc1nc(Cc2ccc(NC(C)=O)cc2)no1 | 87.7% |
| CC(=O)Nc1ccc(Cc2noc(CCC(=O)NCc3ccccc3)n2)cc1 | 76.7% |
| COc1ccc(NC(=O)CCc2nc(Cc3ccc(NC(C)=O)cc3)no2)cc1F | 60.3% |
| CC(=O)Nc1ccc(Cc2noc(CCC(=O)Nc3cccc(C)c3)n2)cc1 | 16.4% |
| CC(=O)Nc1ccc(Cc2noc(CCC(=O)Nc3ccc(F)cc3)n2)cc1 | 64.4% |
| CC(=O)Nc1ccc(Cc2noc(CCC(=O)Nc3ccc(C(F)(F)F)cc3)n2)cc1 | 37% |
| COc1ccc(NC(=O)CCc2nc(Cc3ccc(NC(C)=O)cc3)no2)cc1OC | 95.9% |
| O=C([O-])Cc1ccccc1Nc1c(Cl)cccc1Cl.[Na+] [DICLOFENAC SODIUM] | 50.7% |

test system: Mus musculus; assay: Analgesic activity in C57BL/6 mouse assessed as decrease in acetic acid-induced writhing at 100 mg/kg, po administered 1 hr before acetic acid challenge measured during 30 mins of acetic acid challenge relative to control; type: functional; set-up: scale not given: the % may be the effect or the level left
In short: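 Male C57BL/6 mice given 100 mg/kg orally (suspension in 5% carboxymethylcellulose) 1 h before i.p. injection of 0.25 ml 0.6% v/v acetic acid. Writhes counted over 30 min after injection. Percent inhibition calculated against mean writhing count of the control group; diclofenac sodium 100 mg/kg p.o. as standard.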

| Structure (SMILES) | Activity |
| --- | --- |
| CC(=O)Nc1ccc(Cc2noc(CCC(=O)O)n2)cc1 | 46.43% |
| CC(=O)Nc1ccc(Cc2noc(CCC(=O)Nc3ccc(F)cc3F)n2)cc1 | -0.6% |
| COc1ccc(NC(=O)CCc2nc(Cc3ccc(NC(C)=O)cc3)no2)cc1 | 67.26% |
| CC(=O)Nc1ccc(Cc2noc(CCC(=O)Nc3ccccc3F)n2)cc1 | -23.21% |
| CC(=O)Nc1ccc(Cc2noc(CCC(=O)Nc3ccccc3)n2)cc1 | -13.1% |
| COc1cccc(NC(=O)CCc2nc(Cc3ccc(NC(C)=O)cc3)no2)c1 | -7.14% |
| C#Cc1cccc(NC(=O)CCc2nc(Cc3ccc(NC(C)=O)cc3)no2)c1 | 61.31% |
| CC(=O)Nc1ccc(Cc2noc(CCC(=O)Nc3cccnc3)n2)cc1 | 80.95% |
| COc1ccccc1NC(=O)CCc1nc(Cc2ccc(NC(C)=O)cc2)no1 | 73.81% |
| CC(=O)Nc1ccc(Cc2noc(CCC(=O)NCc3ccccc3)n2)cc1 | -0.6% |
| COc1ccc(NC(=O)CCc2nc(Cc3ccc(NC(C)=O)cc3)no2)cc1F | 36.9% |
| CC(=O)Nc1ccc(Cc2noc(CCC(=O)Nc3cccc(C)c3)n2)cc1 | 67.26% |
| CC(=O)Nc1ccc(Cc2noc(CCC(=O)Nc3ccc(F)cc3)n2)cc1 | 67.86% |
| CC(=O)Nc1ccc(Cc2noc(CCC(=O)Nc3ccc(C(F)(F)F)cc3)n2)cc1 | 31.55% |
| COc1ccc(NC(=O)CCc2nc(Cc3ccc(NC(C)=O)cc3)no2)cc1OC | 80.36% |
| O=C([O-])Cc1ccccc1Nc1c(Cl)cccc1Cl.[Na+] [DICLOFENAC SODIUM] | 77.38% |
